# Compound activity as filed in PubChem BioAssay.
# CSN deneddyl inh = inhibitors of human CSN-mediated cullin deneddylation | hit rate 0.38% among 360,000 | Purified CSN, SCF-Nedd8-OG deneddylation, fluorescence polarization | inhibition, % at 12.5 µM;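 active means pattern-corrected inhibition above about 35%, with an unprinted fluorescence ratio check between 0.5 and 1.5, limit read from the data, passing the limit was not always enough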;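 further: 0% = enzyme with substrate and 100% = substrate without enzyme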
# Target sequence (Q92905 whole entry, looked up, one chain of several): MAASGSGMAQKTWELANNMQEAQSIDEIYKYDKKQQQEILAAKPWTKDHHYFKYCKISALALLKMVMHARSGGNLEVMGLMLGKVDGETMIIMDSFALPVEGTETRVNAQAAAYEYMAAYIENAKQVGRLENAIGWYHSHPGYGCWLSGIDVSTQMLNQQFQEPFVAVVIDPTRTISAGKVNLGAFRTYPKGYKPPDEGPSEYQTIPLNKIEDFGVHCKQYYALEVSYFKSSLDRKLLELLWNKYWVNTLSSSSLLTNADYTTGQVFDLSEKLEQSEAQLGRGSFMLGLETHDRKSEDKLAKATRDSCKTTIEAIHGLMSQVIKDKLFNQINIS
#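 Detection – fluorescence polarization · System – HEK293T-derived human Csn5 enzyme · Controls – substrate-only high control, full reaction low control · Timing – 90 min, room temperature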
# Rpn11 block = blocks the human proteasome subunit Rpn11 | O00487 | hit rate 0.59% among 360,000 | human 26S proteasome, Ub4-pepOG fluorescence polarization; 20S core pre-blocked with epoxomicin | inhibition, % at 20 µM;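 active means inhibition at 20 µM, scaled to each plate's controls, above about 33%, limit read from the data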
# Target sequence (O00487 whole entry, looked up): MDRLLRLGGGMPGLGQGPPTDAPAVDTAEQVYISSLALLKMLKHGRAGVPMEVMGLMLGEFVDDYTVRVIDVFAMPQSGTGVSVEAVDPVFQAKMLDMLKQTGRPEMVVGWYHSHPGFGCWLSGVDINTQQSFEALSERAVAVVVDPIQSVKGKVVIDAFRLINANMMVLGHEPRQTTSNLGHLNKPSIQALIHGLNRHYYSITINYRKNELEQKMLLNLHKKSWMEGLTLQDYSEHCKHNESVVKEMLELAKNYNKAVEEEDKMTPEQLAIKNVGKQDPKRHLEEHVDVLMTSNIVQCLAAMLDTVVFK
# TPT1 inhibitor = C. albicans TPT1 enzyme inhibition. recombinant caTPT1, FP RNA substrate dephosphorylation. inhibition, % at 5 µM. hit rate 0.81% among 300,000. AID 1962;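 active means inhibition above the mean of all tested compounds plus 3 SD, set per screening campaign, cut at about 24% in these data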;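 further: plate controls were DMSO alone for no effect and ferristatin control at 100 nM for full effect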
# Xi reactivation = activators of X-chromosome reactivation in mouse fibroblasts; XiGFP mouse fibroblasts, % GFP-positive cells imaging, 3 d; cells co-treated with 5-aza-dC sensitizer; scaled so ellipticine positive control = 100%; activation, % at 7.58 µM; hit rate 0.055% among 360,000;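 active means mean normalized replicate activation at least 10% and every replicate at or above 10%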;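 further: 0% = median of on-plate neutral control wells and 100% = ellipticine 6 µM median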
#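 Material: SV40-immortalized XiGFP fibroblast cells, line 68-5-11 | Buffer or medium: DMEM containing 5-aza-dC | Dosing: One concentration, pinned | Times: 3 d treatment, 15 min room-temperature fixation | Controls: Ellipticine 6 µM positive control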
# aDG glyco act = alpha-DG glycosylation activation | Pro5-aDG cells, alpha-DG glycosylation AlphaScreen (IIH6); 0% Pro5, 100% B10-LARGE cell signal | AID 624168 | hit rate 0.22% among 360,000 | activation, % at 10 µM;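 active means activation of at least 8% versus controls, or a plate z-score of at least 8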;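 further: Pro5 are CHO cells carrying HIG-tagged alpha-DG that lacks glycosylation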
# HNF4A DNA FP = change in binding of human HNF4 alpha to DNA. P41235. HNF4a-FITC DNA binding, fluorescence polarization, 1 h. activity change, % at 10 µM. hit rate 0.3% among 360,000; in the data active means activity change above about 30%, passing the limit was not always enough
# aDG conf = confirmation of alpha dystroglycan glycosylation activators; Pro5-aDG cells, alpha-DG glycosylation, IIH6 AlphaLISA; scaled to LARGE-overexpressing B10 cells as 100%; shares compounds with aDG glyco act; AID 651671; activation, % at 10 µM (by protocol); hit rate 17% among 600;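 active means activation of at least 7% in one or more replicates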;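 further: cells exposed to compound for two days before detection; 0% = DMSO-treated Pro5 cells and 100% = DMSO-treated B10-LARGE cells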
# * = called active by the depositor; . = no result shown; ! = not active in a repeat. Rows were chosen to be rich in hits. Some 1.3% of all compounds tested hit in one or more screens of this group.
SMILES,CSN deneddyl inh,Rpn11 block,TPT1 inhibitor,Xi reactivation,aDG glyco act,HNF4A DNA FP,aDG conf
COc1ccc(N/C=C\C(=O)c2ccc3ccccc3c2)cc1,-2,8,1,0,0,1,.
COc1ccc(OC)c(C(=O)N(C[C@H]2CC[C@@H]([C@@H]3CC[C@H](CO)O3)O2)C(C(=O)NC(C)(C)C)c2ccc(-c3ccccc3)cc2)c1 (stereo partly specified),3,3,.,0,5.8*,0,1
CCOC(=O)c1sc2nc(CSc3ccccc3)nc(NCCN(C)C)c2c1C,3,6,3,0,8.4*,13,2
CCOc1ccc2nc(NC(=O)CSC3=NCCS3)sc2c1,-4,2,1,.,3.4*,1,-1
COCC(=O)NC[C@H]1[C@@H](c2ccccc2)[C@@H](CO)N1C(=O)c1ccccc1,.,.,.,0,.,.,.
COc1ccc(CNCCC(c2ccccc2)c2ccc3c(c2)OCO3)cc1 (stereo unspecified),2,-13,0,.,3.9*,2,1
O=C1N(Cc2cccc(Cl)c2)C[C@@H]2C[C@@H](c3cccc4ncccc34)N3CCC[C@@]123,-3,-1,0,0,2,0,.
C[C@H](CO)N1C[C@H](C)[C@H](CN(C)C(=O)Cc2ccccc2)Oc2cc(-c3cncnc3)ccc2S1(=O)=O,.,.,.,0,.,.,.
CC(C)C(=O)Nc1ccc2c(c1)C(=O)N(C)[C@H]1CC[C@@H](CC(=O)NCc3ccccc3F)O[C@H]1CO2,.,.,.,0,.,.,.
C[C@@H]1CCCCO[C@H](CN(C)Cc2ccc(C(=O)O)cc2)[C@H](C)CN([C@H](C)CO)C(=O)c2cc(NC(=O)CCCN(C)C)ccc2O1,.,.,.,1,.,.,.
CC1(C)CC2(C)OCCN2C(=S)N1 (stereo unspecified),-2,-1,-3,0,3.3*!,4,0
Cc1c(NC2=NC3(CCCCC3)Cc3ccccc32)c(=O)n(-c2ccccc2)n1C,1,1,4,.,0,-2,.
Cc1ccccc1Cn1cc(NS(=O)(=O)c2cn(C)nc2C)cn1,-1,-12,4,0,0,0,.
COc1ccccc1[C@@H]1C(c2cccc(C)c2)=NN(c2ccc(Br)cc2)[C@H]1C(=O)N1CCOC1=O,1,-3,.,0,4.9*,-2,0
CCOC(=O)C1(Cc2cccc(F)c2)CCN(Cc2cnn(CC)c2)CC1,0,0,-2,0,1,3,.
CCOC(=O)Cc1csc(NC(=O)c2cccnc2)n1,-9,-1,2,.,0,4,.
O=C(C1=C(O)C(=O)N(c2ncccn2)C1c1ccc(Cl)cc1)c1ccco1 (stereo unspecified),25,29,2,.,0,14,.
Cc1nc(CCNC(=O)Cc2ccc(Cl)cc2)cs1,4,1,-4,0,8.7*,5,1
Cc1cccc(NC(=O)Nc2cccnc2)c1C,-2,5,.,0,0,5,.
COc1ccccc1Nc1nn2c(=O)c3ccc(C(=O)N4CCCCC4)cc3nc2s1,3,-5,0,0,-1,-1,.
COCC(=O)Nc1ccc2c(c1)OC[C@@H](C)N(C(=O)COC)C[C@H](C)[C@@H](OC)CN(C)C2=O,.,.,.,0,.,.,.
COc1ccc(OC)c(NC(=O)N[C@@H](Cc2ccccc2)C(=O)O)c1,4,-1,4,.,5.9*,-3,0
CCCc1nnc(NC(=O)Nc2ccc(OC)cc2)s1,-1,2,2,0,0,-1,.
CS(=O)(=O)N1N=C(c2ccc(Br)cc2)CC1c1ccc2c(c1)OCO2 (stereo unspecified),4,21,1,.,0,17,.
O=C(NNC(=O)C1CC(=O)N(c2ccc3c(c2)OCCO3)C1)c1ccc(F)cc1 (stereo unspecified),-4,-8,-1,0,3.3*,-5,0
SMILES,CSN deneddyl inh,Rpn11 block,TPT1 inhibitor,Xi reactivation,aDG glyco act,HNF4A DNA FP,aDG conf
Cc1cccc(CN2CCc3c([nH]c4ccccc34)C2)c1,2,-10,0,0,0,0,.
CN(C)Cc1c(C(=O)N/N=C/c2ccncc2)nnn1-c1nonc1N,0,6,0,0,0,-1,.
C[C@H](CO)N1C[C@H](C)[C@H](CN(C)Cc2ccccc2C(F)(F)F)OCc2cn(nn2)CCCC1=O,.,.,.,-1,.,.,.
CO[C@H]1CN(C)C(=O)c2ccc(NS(C)(=O)=O)cc2OC[C@@H](C)N(Cc2cncnc2)C[C@H]1C,.,.,.,0,.,.,.
C[C@@H]1CN([C@H](C)CO)C(=O)CCCn2nncc2CO[C@@H]1CN(C)C(=O)CCC(F)(F)F,1,-11,.,0,7.3*,-3,0
CC(C)OCCCN(C)C1CCN(S(=O)(=O)c2ccc(-c3cc(C(F)(F)F)no3)s2)CC1,1,7,-5,0,3.8*,-2,1
COc1ccccc1CNC(=O)C[C@H]1C[C@@H]2c3cc(N(C)C)ccc3O[C@@H]2[C@H](CO)O1,.,.,.,0,.,.,.
N#Cc1ccccc1CN1C(=O)S/C(=C/c2cccn2-c2ccc(C(=O)O)cc2)C1=O,29,-13,-3,.,0,-7,.
COc1cccc(NC(=O)c2ccccc2)c1,-1,-1,2,0,0,0,.
O=C1C2CCC(C2)C1CN1CCOCC1 (stereo unspecified),7,1,.,0,13*,2,-1
CCNC(=O)Nc1cc(S(=O)(=O)Nc2ccc(OC)cc2)ccc1N1CCOCC1,0,4,.,.,4.9*,7,-1
O=C(NCC[C@@H]1CC[C@@H](NS(=O)(=O)c2ccccc2)[C@@H](CO)O1)c1cc(Cl)cc(Cl)c1,-3,.,.,0,7.7*,2,0
CC(C)Cc1cc(CN2CCC(CO)(Cc3cccc(C(F)(F)F)c3)CC2)[nH]n1,8,3,-4,0,10*,0,4
NC(CCc1ccccc1)c1csc(Nc2ccc(C(=O)c3ccccc3)cc2)n1 (stereo unspecified),5,-6,.,8,8.0*,1,3
Nn1cc(-c2ccccc2)nc1SCC(=O)NC1CCS(=O)(=O)C1 (stereo unspecified),2,-3,-4,.,6.9*,2,1
COc1ccc(NC(=O)C2CC(=O)N=C(N)S2)cc1 (stereo unspecified),-5,9,-6,0,12*,3,-1
O=C(Nc1ccc(Br)cc1)c1ccc(F)c(S(=O)(=O)N2CCN(c3ccccn3)CC2)c1,7,1,0,0,8.5*,-2,2
CN(C)C(=O)C[C@@H]1CC[C@H]2[C@@H](COc3ccc(NC(=O)C4CCOCC4)cc3C(=O)N2C)O1,.,.,.,0,.,.,.
CCCC(=O)Nc1ccc2c(c1)C(=O)N(C)[C@@H]1CC[C@@H](CC(=O)NCC3CC3)O[C@@H]1CO2,.,.,.,0,.,.,.
